Test results as given in ChEMBL document CHEMBL3120088, “Discovery of selective small molecule type III phosphatidylinositol 4-kinase alpha (PI4KIIIα) inhibitors as anti hepatitis C (HCV) agents” (J Med Chem, 2014).
Activity calls are given as the source filed them. No cut-off for these calls is given here.

Assays:
Hepatitis C virus [1] = experiment: Antiviral activity against Hepatitis C virus genotype 1b expressed in ET cells after 48 hrs by luciferase reporter gene assay; type: functional, organism-based, Hepacivirus hominis
[2] = target: T1, Phosphatidylinositol 4-kinase alpha (Homo sapiens, UniProt P42356); experiment: Inhibition of GST-tagged PI4K-alpha (1 to 2044) (unknown origin) using D-myo-phosphatidylinositol as substrate preincubated for 30 mins followed by substrate addition measured after 180 mins by luminescence assay
Target sequence in this assay (P42356 whole entry): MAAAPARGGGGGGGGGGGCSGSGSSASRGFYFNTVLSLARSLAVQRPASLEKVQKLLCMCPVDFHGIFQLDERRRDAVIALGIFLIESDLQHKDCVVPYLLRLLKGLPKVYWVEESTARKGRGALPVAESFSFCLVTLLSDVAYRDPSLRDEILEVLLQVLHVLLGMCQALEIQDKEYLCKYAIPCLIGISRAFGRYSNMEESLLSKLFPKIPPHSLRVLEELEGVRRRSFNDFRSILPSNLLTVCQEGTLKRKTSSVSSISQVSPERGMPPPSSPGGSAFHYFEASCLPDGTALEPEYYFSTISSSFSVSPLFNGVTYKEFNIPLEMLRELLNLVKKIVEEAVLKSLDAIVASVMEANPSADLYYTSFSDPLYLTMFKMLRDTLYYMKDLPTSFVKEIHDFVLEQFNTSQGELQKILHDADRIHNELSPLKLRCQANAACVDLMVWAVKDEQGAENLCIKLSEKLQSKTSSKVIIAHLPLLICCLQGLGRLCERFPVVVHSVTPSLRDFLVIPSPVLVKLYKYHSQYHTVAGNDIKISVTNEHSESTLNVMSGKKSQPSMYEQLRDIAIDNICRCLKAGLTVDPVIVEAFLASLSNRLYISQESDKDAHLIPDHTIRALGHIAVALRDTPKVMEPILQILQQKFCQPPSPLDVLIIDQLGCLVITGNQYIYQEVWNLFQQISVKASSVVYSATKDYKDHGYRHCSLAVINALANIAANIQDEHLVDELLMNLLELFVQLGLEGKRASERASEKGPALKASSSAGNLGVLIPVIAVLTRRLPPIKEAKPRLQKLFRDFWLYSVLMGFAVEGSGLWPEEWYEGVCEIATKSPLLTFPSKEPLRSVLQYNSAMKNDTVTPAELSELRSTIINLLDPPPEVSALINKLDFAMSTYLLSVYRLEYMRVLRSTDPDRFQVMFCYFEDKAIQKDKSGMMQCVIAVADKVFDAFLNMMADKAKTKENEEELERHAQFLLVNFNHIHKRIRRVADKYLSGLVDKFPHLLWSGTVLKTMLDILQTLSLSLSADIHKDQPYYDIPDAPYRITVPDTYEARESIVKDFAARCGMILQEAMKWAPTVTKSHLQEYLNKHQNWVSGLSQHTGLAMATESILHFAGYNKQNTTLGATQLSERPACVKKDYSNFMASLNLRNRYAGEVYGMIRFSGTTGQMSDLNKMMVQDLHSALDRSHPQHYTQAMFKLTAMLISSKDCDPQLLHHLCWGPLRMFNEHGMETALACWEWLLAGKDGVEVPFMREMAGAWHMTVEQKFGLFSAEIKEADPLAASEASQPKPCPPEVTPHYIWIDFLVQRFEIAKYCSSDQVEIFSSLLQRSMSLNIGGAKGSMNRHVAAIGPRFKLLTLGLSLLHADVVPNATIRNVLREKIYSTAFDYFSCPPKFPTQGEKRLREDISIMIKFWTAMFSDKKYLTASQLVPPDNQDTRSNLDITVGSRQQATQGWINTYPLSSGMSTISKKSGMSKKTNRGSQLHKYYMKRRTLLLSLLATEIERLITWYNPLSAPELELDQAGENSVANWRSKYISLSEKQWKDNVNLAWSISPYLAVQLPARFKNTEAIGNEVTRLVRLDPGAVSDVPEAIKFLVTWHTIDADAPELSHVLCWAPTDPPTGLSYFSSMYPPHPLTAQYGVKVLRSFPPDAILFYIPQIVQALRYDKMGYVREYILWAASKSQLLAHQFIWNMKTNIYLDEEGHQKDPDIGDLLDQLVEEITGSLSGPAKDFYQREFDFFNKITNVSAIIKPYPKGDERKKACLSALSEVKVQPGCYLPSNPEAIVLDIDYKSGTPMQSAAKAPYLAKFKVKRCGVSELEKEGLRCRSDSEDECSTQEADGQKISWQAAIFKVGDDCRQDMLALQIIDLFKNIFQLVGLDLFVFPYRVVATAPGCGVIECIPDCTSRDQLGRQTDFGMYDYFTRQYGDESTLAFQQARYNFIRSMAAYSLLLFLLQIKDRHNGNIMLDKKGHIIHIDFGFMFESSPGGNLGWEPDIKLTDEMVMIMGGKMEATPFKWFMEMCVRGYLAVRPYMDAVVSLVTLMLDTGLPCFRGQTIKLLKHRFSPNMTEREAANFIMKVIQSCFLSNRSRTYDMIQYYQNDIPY

[3] = Inhibition of PI3Kbeta (1 to 1070)/6xHis-tagged p85 (1 to 724) (unknown origin) using diC8-PIP2 as substrate preincubated for 30 mins followed by substrate addition measured after 45 to 60 mins; design: species or system Homo sapiens
[4] = Inhibition of PI3Kalpha (1 to 1068)/6xHis-tagged p85 (1 to 724) (unknown origin) using diC8-PIP2 as substrate preincubated for 30 mins followed by substrate addition measured after 45 to 60 mins; design: species or system Homo sapiens
[5] = Inhibition of PI3Kdelta (1 to 1044)/6xHis-tagged p85 (1 to 724) (unknown origin) using diC8-PIP2 as substrate preincubated for 30 mins followed by substrate addition measured after 45 to 60 mins; design: species or system Homo sapiens
[6] = Inhibition of 6xHis-tagged PI4K-beta (13 to 828) 316 to 330 deletion mutant (unknown origin) using D-myo-phosphatidylinositol as substrate preincubated for 30 mins followed by substrate addition measured after 180 mins by luminescence assay; design: species or system Homo sapiens
[7] = target: Phosphatidylinositol 4,5-bisphosphate 3-kinase catalytic subunit gamma isoform (Homo sapiens, UniProt P48736)
Sequence of Phosphatidylinositol 4,5-bisphosphate 3-kinase catalytic subunit gamma isoform (P48736 whole entry, canonical isoform): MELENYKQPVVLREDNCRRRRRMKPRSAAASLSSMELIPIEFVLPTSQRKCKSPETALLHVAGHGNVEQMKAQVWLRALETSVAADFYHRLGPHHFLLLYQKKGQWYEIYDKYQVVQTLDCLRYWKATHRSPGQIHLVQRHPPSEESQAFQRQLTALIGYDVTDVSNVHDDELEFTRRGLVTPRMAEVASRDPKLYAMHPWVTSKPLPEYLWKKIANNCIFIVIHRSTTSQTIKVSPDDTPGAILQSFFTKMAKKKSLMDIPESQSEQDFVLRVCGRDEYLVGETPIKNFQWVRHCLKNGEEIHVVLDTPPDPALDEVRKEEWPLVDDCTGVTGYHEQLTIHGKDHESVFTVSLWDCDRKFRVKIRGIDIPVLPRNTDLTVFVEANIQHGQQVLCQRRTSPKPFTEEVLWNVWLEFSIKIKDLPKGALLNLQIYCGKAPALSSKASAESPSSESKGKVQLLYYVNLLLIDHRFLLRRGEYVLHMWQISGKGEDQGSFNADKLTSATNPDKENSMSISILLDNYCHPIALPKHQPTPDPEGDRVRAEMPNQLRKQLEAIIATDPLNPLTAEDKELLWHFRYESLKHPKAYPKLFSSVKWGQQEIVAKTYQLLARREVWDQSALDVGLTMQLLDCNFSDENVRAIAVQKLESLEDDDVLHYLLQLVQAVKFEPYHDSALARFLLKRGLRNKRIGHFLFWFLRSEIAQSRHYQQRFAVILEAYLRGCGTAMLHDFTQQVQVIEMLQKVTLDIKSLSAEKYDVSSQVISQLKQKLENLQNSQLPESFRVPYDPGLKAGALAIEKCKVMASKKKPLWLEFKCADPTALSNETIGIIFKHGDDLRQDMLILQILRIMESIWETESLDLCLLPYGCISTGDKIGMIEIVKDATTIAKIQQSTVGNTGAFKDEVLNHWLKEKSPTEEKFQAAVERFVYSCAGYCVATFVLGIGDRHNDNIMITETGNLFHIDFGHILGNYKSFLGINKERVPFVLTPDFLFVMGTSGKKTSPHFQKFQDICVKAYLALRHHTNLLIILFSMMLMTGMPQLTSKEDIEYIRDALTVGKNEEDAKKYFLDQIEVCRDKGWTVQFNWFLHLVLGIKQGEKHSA

[8] = Tmax in Sprague-Dawley rat at 5 mg/kg, po; type: ADME, organism-based; design: dose 5 mg/kg, route oral; details: Sprague-Dawley, in vivo
In short: (§1)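 Rats were given a single dose of compound formulated in DMSO/cyclodextrin, either intravenously at 1 mg/kg or orally at 5 mg/kg. Each parameter comes from the matching route arm. Dose-normalized AUC is expressed as h kg ng mL⁻¹ mg⁻¹.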

[9] = Cmax in Sprague-Dawley rat at 5 mg/kg, po; type: ADME, organism-based; design: dose 5 mg/kg, route oral; details: Sprague-Dawley, in vivo; in short: as §1
[10] = AUC in Sprague-Dawley rat at 5 mg/kg, po; type: ADME, organism-based; design: dose 5 mg/kg, route oral; details: plasma; in short: as §1
[11] = Half life in Sprague-Dawley rat at 5 mg/kg, po; type: ADME, organism-based; design: dose 5 mg/kg, route oral; details: Sprague-Dawley, in vivo; in short: as §1
[12] = Oral bioavailability in Sprague-Dawley rat at 5 mg/kg; type: ADME, organism-based; details: Sprague-Dawley, in vivo; in short: as §1
[13] = target: T1, Phosphatidylinositol 4-kinase alpha; experiment: Competitive inhibition of GST-tagged PI4K-alpha (1 to 2044) (unknown origin) in presence of ATP
Hepatitis C virus [14] = experiment: Antiviral activity against Hepatitis C virus genotype 1a expressed in ET cells after 48 hrs by luciferase reporter gene assay; type: functional, organism-based, Hepacivirus hominis, subtype 1a
Hepatitis C virus [15] = experiment: Antiviral activity against Hepatitis C virus genotype 2a expressed in human Huh-7 Lunet cells after 48 hrs by luciferase reporter gene assay; type: functional, organism-based, Hepacivirus hominis; details: Hepatitis C virus, genotype 2a, Huh-7, 48 h
[16] = Hepatitis C virus, genotype 1b, ET, 48 h

SMILES | IC50 (Hepatitis C virus [1]; [16]) | IC50 [2] | pIC50 [3] | pIC50 [4] | pIC50 [5] | pIC50 [6] | IC50 [7] | Tmax [8] | Cmax [9] | AUC [10] | half-life [11] | bioavailability [12] | inhibition [13] | EC50 (Hepatitis C virus [1]; [16]) | EC50 (Hepatitis C virus [14]; Hepatitis C virus, subtype 1a, ET, 48 h) | EC50 (Hepatitis C virus [15]) | pIC50 (Hepatitis C virus [1]; et) | pIC50 (Hepatitis C virus [14]; et)
COc1ncc(-c2cc3cc(-c4ccccc4)c(N)nc3cn2)cc1NS(=O)(=O)c1ccc(F)cc1F | 158 nM | 200 nM | 5.8 | 5.7 | 6.2 | 5 | 1260 nM | – | – | – | – | – | – | – | – | – | – | –
COc1ncc(-c2ccc3nc(N)n(-c4ccccc4)c(=O)c3c2)cc1NS(=O)(=O)c1cccnc1 | 1 nM | 0.316 nM | 7 | 8.4 | 8.5 | 7.4 | 6.31 nM | – | – | – | – | – | – | – | – | – | – | –
COc1ncc(-c2ccc3nc(N)n(-c4ccc(C(F)(F)F)cc4)c(=O)c3c2)cc1S(=O)(=O)Nc1ccc(F)cc1F | 10 nM | 50.1 nM | 4.6 | 6.1 | 6.4 | 5 | 398 nM | – | – | – | – | – | – | – | – | – | – | –
COc1ncc(-c2ccc3nc(N)c(-c4ccccc4)cc3c2)cc1NS(=O)(=O)c1ccc(F)cc1F | 10 nM | 100 nM | 5.9 | 6.5 | 6.9 | 5.8 | 63.1 nM | – | – | – | – | – | – | – | – | – | – | –
COc1ncc(-c2ccc3nc(N)n(-c4ccccc4)c(=O)c3c2)cc1N(C)S(=O)(=O)c1ccc(F)cc1F | > 2000 nM | 3980 nM | 4.5 | 5.5 | 4.8 | 5 | 3980 nM | – | – | – | – | – | – | – | – | – | – | –
COc1ncc(-c2ccc3nc(N)n(-c4cccc(C(F)(F)F)c4)c(=O)c3c2)cc1S(=O)(=O)Nc1ccc(F)cc1F | 79.4 nM | 50.1 nM | 5 | 6 | 6 | 5.1 | 1580 nM | – | – | – | – | – | – | – | – | – | – | –
COc1ncc(-c2ccc3nc(N)c(-c4ccccc4)cc3n2)cc1NS(=O)(=O)c1ccc(F)cc1F | > 5010 nM | 7940 nM | 4.2 | 4.2 | 4.9 | 5 | 25100 nM | – | – | – | – | – | – | – | – | – | – | –
COc1ncc(-c2ccc3nc(N)n(-c4ccccc4)c(=O)c3c2)cc1NS(=O)(=O)c1ccc(C#N)cc1 | 0.631 nM | 1 nM | 6.3 | 6.6 | 7.6 | 7.5 | 50.1 nM | – | – | – | – | – | – | – | – | – | – | –
COc1ncc(-c2ccc3nc(N)n(-c4ccccc4)c(=O)c3c2)cc1NS(=O)(=O)c1ccc(C)cc1 | 3.16 nM | 15.8 nM | 5.6 | 7.3 | 8 | 6.2 | – | – | – | – | – | – | – | – | – | – | – | –
COc1ncc(-c2ccc3nc(N)n(-c4ccccc4)c(=O)c3c2)cc1NS(=O)(=O)c1ccc(F)cc1F | 0.501 nM | 1.58 nM | 7 | 8.2 | 8.2 | 7.2 | 3.98 nM | 6 h | 3580 ng/mL | 60200 ng·h/mL | 402 min | 60% | – | – | – | – | – | –
COc1ncc(-c2ccc3nc(N)n(-c4ccccc4C)c(=O)c3c2)cc1S(=O)(=O)Nc1ccc(F)cc1F | 2.51 nM | 10 nM | 5.7 | 6.5 | 6.7 | 6.1 | 316 nM | – | – | – | – | – | – | – | – | – | – | –
COc1ncc(-c2ccc3nc(N)c(-c4ccc(N5CCOCC5)cc4)cc3c2)cc1NS(=O)(=O)c1ccc(F)cc1F | – | 39.8 nM | 5 | 5.6 | 6.2 | 5.5 | 631 nM | 0.67 h | 1390 ng/mL | 5000 ng·h/mL | 143 min | 38% | Active | 3.98 nM | 31.6 nM | 20 nM | – | –
COc1ncc(-c2cnc3nc(N)c(-c4ccccc4)cc3c2)cc1NS(=O)(=O)c1ccc(F)cc1F | 126 nM | 631 nM | 6 | 5.3 | 5.7 | 5.4 | 6310 nM | – | – | – | – | – | – | – | – | – | – | –
Nc1ncc(-c2ccc3nc(N)n(-c4ccccc4)c(=O)c3c2)cc1NS(=O)(=O)c1ccc(F)cc1F | 15.8 nM | 0.794 nM | 5.3 | 6.7 | 6.4 | 7.5 | – | – | – | – | – | – | – | – | – | – | – | –
COc1ncc(-c2ccc3nc(N)n(-c4ccccc4)c(=O)c3c2)cc1NS(C)(=O)=O | 20 nM | 20 nM | 5.3 | 6.4 | 6.6 | 6.1 | 794 nM | – | – | – | – | – | – | – | – | – | – | –
CCn1c(N)nc2ccc(-c3cnc(OC)c(S(=O)(=O)Nc4ccc(F)cc4F)c3)cc2c1=O | 20 nM | 39.8 nM | 6.4 | 6.9 | 6.8 | 6 | 158 nM | – | – | – | – | – | – | – | – | – | – | –
COc1ncc(-c2ccc3nc(N)n(C4CCOCC4)c(=O)c3c2)cc1S(=O)(=O)Nc1ccc(F)cc1F | 3.98 nM | 10 nM | 5.4 | 6.6 | 6.6 | 5.9 | 501 nM | – | – | – | – | – | – | – | – | – | – | –
COc1ncc(-c2ccc3nc(N)n(-c4ccccc4)c(=O)c3c2)cc1NS(=O)(=O)c1ccccc1C | 0.398 nM | 1 nM | 6.4 | 7.2 | 7.6 | 6.8 | 39.8 nM | – | – | – | – | – | – | – | – | – | – | –
COc1ccc(-c2ccc3nc(N)n(-c4ccccc4)c(=O)c3c2)cc1NS(=O)(=O)c1ccc(F)cc1F | 31.6 nM | 316 nM | 4 | 5.8 | 5.4 | 6.8 | 316 nM | – | – | – | – | – | – | – | – | – | – | –
COc1ncc(-c2ccc3ncnc(N4CCOCC4)c3c2)cc1NS(=O)(=O)c1ccc(F)cc1F | – | 1.58 nM | 8.7 | 8.9 | 8.9 | 7.7 | 2.51 nM | – | – | – | – | – | – | – | – | – | – | –
COc1ncc(-c2ccc3nc(N)n(-c4ccccc4C(F)(F)F)c(=O)c3c2)cc1S(=O)(=O)Nc1ccc(F)cc1F | – | 15.8 nM | 5 | – | 5.5 | 5.8 | 3160 nM | – | – | – | – | – | – | – | – | – | 8.5 | 7.7
COc1ncc(-c2ccc3nc(N)n(-c4ccccc4)c(=O)c3c2)cc1NS(=O)(=O)c1ccccc1 | 0.501 nM | 2.51 nM | 6.3 | 7.3 | 7.7 | 6.7 | – | – | – | – | – | – | – | – | – | – | – | –
COc1ncc(-c2ccc3nc(N)n(-c4ccccc4C(C)C)c(=O)c3c2)cc1S(=O)(=O)Nc1ccc(F)cc1F | 6.31 nM | 31.6 nM | 4.8 | 5.8 | 5.6 | 6 | 1000 nM | – | – | – | – | – | – | – | – | – | – | –
COc1ncc(-c2ccc3nc(N)n(-c4ccccc4)c(=O)c3c2)cc1NS(=O)(=O)C(C)C | 31.6 nM | 126 nM | 5.3 | 6.4 | 6.7 | 5.9 | 501 nM | – | – | – | – | – | – | – | – | – | – | –
COc1ncc(-c2ccc3nc(N)n(-c4ccccc4)c(=O)c3c2)cc1NS(=O)(=O)c1cccc(C)c1 | 1.26 nM | 3.98 nM | 6.3 | 7.1 | 7.3 | 6.4 | 50.1 nM | – | – | – | – | – | – | – | – | – | – | –
COc1ncc(-c2ccc3nc(N)n(-c4ccccc4)c(=O)c3c2)cc1S(=O)(=O)Nc1ccc(F)cc1F | 5.01 nM | 6.31 nM | 4.9 | 6 | 6.3 | 5.5 | 1260 nM | – | – | – | – | – | – | – | – | – | – | –
COc1ncc(-c2ccc3nc(N)c(-c4ccccc4)nc3c2)cc1NS(=O)(=O)c1ccc(F)cc1F | 15.8 nM | 5.01 nM | 6.7 | 7.1 | 7.8 | 6.9 | 7.94 nM | – | – | – | – | – | – | – | – | – | – | –
